Test results taken from ChEMBL document CHEMBL4699550, “Isolation of Picrotoxanes from Austrobuxus carunculatus Using Taxonomy-Based Molecular Networking” (J Nat Prod, 2020).
Active and inactive are the calls of the source. No cut-off for these calls is given here.

Assays:
U-87 MG [1] = assay: Antiproliferative activity against human U87 cells assessed as reduction in cell viability at 1 uM after 72 hrs by CellTiter Glo assay; type: functional, cell-based; conditions: U-87MG ATCC
A549 [2] = assay: Antiproliferative activity against human A549 cells assessed as reduction in cell viability at 1 uM after 72 hrs by CellTiter Glo assay; type: functional, cell-based
HCT-116 [3] = assay: Antiproliferative activity against human HCT-116 cells assessed as reduction in cell viability at 1 uM after 72 hrs by CellTiter Glo assay; type: functional, cell-based
U-87 MG [4] = assay: Antiproliferative activity against human U87 cells assessed as reduction in cell viability after 72 hrs by CellTiter Glo assay; type: functional, cell-based, U-87MG ATCC
In short: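 U87-MG glioblastoma cells (ATCC) grown in DMEM with 10% FCS and 1% L-glutamine at 37 °C under 5% CO2. Seeded at 3 × 10³ cells/well, cultured 24 h, then treated at 10 final concentrations serially diluted in medium; vehicle-treated controls. CellTiter-Glo luminescence read after 72 h. Triplicate runs; IC50 from four- or five-parameter logistic curves.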

HCT-116 [5] = assay: Antiproliferative activity against human HCT-116 cells assessed as reduction in cell viability after 72 hrs by CellTiter Glo assay; type: functional, cell-based; conditions: HCT-116, 72 h
In short: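 HCT-116 (ATCC) grown in McCoy's 5A with 10% FCS, 1% L-glutamine, 37 °C, 5% CO2. Seeded 3 × 10³ cells/well; after 24 h treated with 10 final concentrations by serial dilution in medium; vehicle controls; triplicate. Luminescent viability read-out after 72 h, reagent 15 min. IC50 from four- or five-parameter logistic fit of dose-response curves.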

A549 [6] = assay: Antiproliferative activity against human A549 cells assessed as reduction in cell viability after 72 hrs by CellTiter Glo assay; type: functional, cell-based; conditions: A549, 72 h
In short: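 A549 cells (ATCC) grown in RPMI 1640 with 10% FCS and 1% L-glutamine at 37 °C under 5% CO2. Seeded at 3 × 10³ cells/well and cultured 24 h, then given 10 final concentrations from serial dilution in medium; vehicle controls. After 72 h, viability read by CellTiter-Glo luminescence. Run in triplicate; IC50 from four- or five-parameter logistic fits.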

A549 [7] = assay: Antiproliferative activity against human A549 cells assessed as reduction in cell viability at 10 uM after 72 hrs by CellTiter Glo assay; type: functional, cell-based
U-87 MG [8] = assay: Antiproliferative activity against human U87 cells assessed as reduction in cell viability at 10 uM after 72 hrs by CellTiter Glo assay; type: functional, cell-based; conditions: U-87MG ATCC
HCT-116 [9] = assay: Antiproliferative activity against human HCT-116 cells assessed as reduction in cell viability at 10 uM after 72 hrs by CellTiter Glo assay; type: functional, cell-based

| SMILES | Activity (U-87 MG [1]) | Activity (A549 [2]) | Activity (HCT-116 [3]) | IC50 (U-87 MG [4]) [µM] | IC50 (HCT-116 [5]) [µM] | IC50 (A549 [6]) [µM] | Activity (A549 [7]) | Activity (U-87 MG [8]) | Activity (HCT-116 [9]) |
| --- | --- | --- | --- | --- | --- | --- | --- | --- | --- |
| CO[C@@H](C)[C@@]1(O)C[C@@]2(OC1=O)[C@@H]1O[C@@H]1[C@@]1(O)[C@H]3C(=O)O[C@H]([C@H]3C(C)C)[C@@H](O)[C@]12C | inactive | inactive | inactive | – | – | – | – | – | – |
| C=C(C)[C@@H]1[C@H]2OC(=O)[C@@H]1[C@]1(O)[C@H]3O[C@H]3[C@]3(C[C@](O)([C@H](C)OC)C(=O)O3)[C@]1(C)[C@@H]2O | inactive | inactive | inactive | – | – | – | – | – | – |
| COc1cccc2c1C(=O)c1c(O)c3c(c(O)c1C2=O)C[C@@](O)(C(=O)CO)C[C@@H]3O[C@H]1C[C@H](N)[C@H](O)[C@H](C)O1 [DOXORUBICIN] | – | – | – | 99.6 | 56.6 | 90 | – | – | – |
| CCCCCCCCCC(=O)O[C@@H]1[C@@H]2OC(=O)[C@@H]([C@@H]2C(C)C)[C@]2(O)[C@H]3O[C@H]3[C@]3(C[C@](O)([C@H](C)OC)C(=O)O3)[C@]12C | inactive | inactive | inactive | 0.7 | – | 5.8 | Active | Active | Active |
| C=C(C)[C@@H]1[C@H]2OC(=O)[C@@H]1[C@]1(O)[C@H]3O[C@H]3[C@]3(C[C@@H]([C@H](C)O)C(=O)O3)[C@]1(C)[C@@H]2O | inactive | inactive | inactive | – | – | – | – | – | – |
| C=C(C)[C@@H]1[C@H]2OC(=O)[C@@H]1[C@]1(O)[C@H]3O[C@H]3[C@]3(C/C(=C\C)C(=O)O3)[C@]1(C)[C@@H]2O | inactive | inactive | inactive | – | – | – | – | – | – |
| C=C(C)[C@@H]1[C@H]2OC(=O)[C@@H]1[C@]1(O)[C@H]3O[C@H]3[C@]3(C[C@H]([C@H](C)OC(=O)CCCCCCCCCCCCCCC)C(=O)O3)[C@]1(C)[C@@H]2O | inactive | inactive | inactive | – | – | – | – | – | – |
| C=C(C)[C@@H]1[C@H]2OC(=O)[C@@H]1[C@]1(O)[C@H]3O[C@H]3[C@]3(CO3)[C@]1(C)[C@@H]2OC(=O)CCCCCCCCCCC | inactive | inactive | inactive | – | – | – | Active | Active | Active |
| C=C(C)[C@@H]1[C@H]2OC(=O)[C@@H]1[C@]1(O)[C@H]3O[C@H]3[C@]3(C[C@@H]([C@H](C)OC(=O)CCCCCCCCCCC)C(=O)O3)[C@]1(C)[C@@H]2O | inactive | inactive | inactive | – | – | – | – | – | – |
| C=C(C)[C@@H]1[C@H]2OC(=O)[C@@H]1[C@]1(O)[C@H]3O[C@H]3[C@]3(C[C@H]([C@H](C)OC(=O)CCCCCCCCCCC)C(=O)O3)[C@]1(C)[C@@H]2O | inactive | inactive | inactive | – | – | – | – | – | – |
| C=C(C)[C@@H]1[C@H]2OC(=O)[C@@H]1[C@]1(O)[C@H]3O[C@H]3[C@]3(C[C@@H]([C@H](C)O)C(=O)O3)[C@]1(C)[C@@H]2OC(=O)CCCCCCCCCCC | inactive | inactive | inactive | 0.7 | – | 5.8 | Active | Active | Active |
| C=C(C)[C@@H]1[C@H]2OC(=O)[C@@H]1[C@]1(O)[C@H]3O[C@H]3[C@]3(C[C@@H]([C@H](C)OC(=O)CCCCCCCCC)C(=O)O3)[C@]1(C)[C@@H]2O | inactive | inactive | inactive | – | – | – | – | – | – |
| C=C(C)[C@@H]1[C@H]2OC(=O)[C@@H]1[C@]1(O)[C@H]3O[C@H]3[C@]3(CO3)[C@]1(C)[C@@H]2O | inactive | inactive | inactive | – | – | – | – | – | – |
| C=C(C)[C@@H]1[C@H]2OC(=O)[C@@H]1[C@]1(O)[C@H]3O[C@H]3[C@]3(C[C@H]([C@H](C)OC(=O)CCCCCCCCC)C(=O)O3)[C@]1(C)[C@@H]2O | inactive | inactive | inactive | – | – | – | – | – | – |
| C=C(C)[C@@H]1[C@H]2OC(=O)[C@@H]1[C@]1(O)[C@H]3O[C@H]3[C@]3(C[C@H]([C@H](C)OC(=O)CCCCCCCCCCCCC)C(=O)O3)[C@]1(C)[C@@H]2O | inactive | inactive | inactive | – | – | – | – | – | – |
